From ChEMBL document CHEMBL1138476 (J Med Chem, 2009) come the findings set out here.

Series [1] can be described thus: Lipophilicity log P of the compound. As to conditions: octanol/water. The series is classed as physicochemical.
Series [2] is described as follows: Aqueous solubility at pH 7. In kind it is physicochemical. The following applies: aqueous medium.
Series [3] is described as follows: Aqueous solubility at pH 7.4. The series is classed as physicochemical. As to conditions: aqueous medium. The method, boiled down:
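Solubility measured in water at pH 7.4.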

Series [4] is described as follows: Solubility in dilute HCl at pH 2.3. In kind it is physicochemical.
Series [5] relates to Rattus norvegicus. As to the kind of experiment: Anxiolytic activity in rat assessed as increase in time spent on open arm at 18 mg/kg, po by elevated plus-maze test. Also noted: dose 18 mg/kg. The series is classed as functional, organism-based. The method, boiled down:
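Rat elevated plus maze: percent of test time spent in the open arms. Oral dosing in 0.25% Methocel 60 min before testing; n = 12 per dose, mean ± SEM. Analysed by ANOVA followed by Fisher's LSD comparisons against vehicle.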

For series [6], the system named is Rattus norvegicus. The series is described as follows: Anxiolytic activity in rat assessed as decrease in latency to exit dark chamber at 10 mg/kg, po by defensive withdrawal test relative to untreated control. The series is classed as functional. Also noted: scale not given: the % may be the effect or the level left. A digest of the protocol: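 Rat defensive withdrawal: latency to leave the dark chamber and explore the open field, maximum 900 s. Dosed orally in 0.25% Methocel 60 min before testing; n = 8 per dose, mean ± SEM. Analysed by Kruskal–Wallis followed by Mann–Whitney U against vehicle.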

Series [7] deals with T1, Corticotropin-releasing factor receptor 1 (Rattus norvegicus, UniProt P35353).
T1 sequence (P35353 whole entry): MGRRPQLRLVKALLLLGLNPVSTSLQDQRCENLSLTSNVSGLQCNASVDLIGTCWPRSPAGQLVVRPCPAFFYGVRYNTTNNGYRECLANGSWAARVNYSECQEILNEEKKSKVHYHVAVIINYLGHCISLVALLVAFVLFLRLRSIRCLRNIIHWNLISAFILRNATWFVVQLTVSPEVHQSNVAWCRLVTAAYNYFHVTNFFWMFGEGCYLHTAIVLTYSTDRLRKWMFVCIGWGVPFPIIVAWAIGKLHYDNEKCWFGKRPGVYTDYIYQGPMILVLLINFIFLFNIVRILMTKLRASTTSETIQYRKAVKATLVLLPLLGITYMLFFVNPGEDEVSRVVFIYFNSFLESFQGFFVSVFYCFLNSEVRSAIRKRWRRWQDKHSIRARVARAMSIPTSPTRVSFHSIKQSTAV
The series is described as follows: Displacement of [125I]Tyro-rat/human CRF from CRF1 receptor in rat cortical membrane by gamma counting. The series is classed as cell membranes. The method, boiled down:
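Binding to CRF receptors in rat cortical homogenate.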
Background: In a radioligand displacement assay an active substance lowers the binding of a labelled ligand.

Series [8] in a line: AUC in Beagle dog at 1 mg/kg, po by cassette dosing. In kind it is ADME, organism-based, Canis lupus familiaris. Set-up: dose 1 mg/kg, route oral. The following applies: plasma.
Series [9] in a line: Cmax in Beagle dog at 1 mg/kg, po by cassette dosing. In kind it is ADME, organism-based, Canis lupus familiaris. Also noted: dose 1 mg/kg, route oral. The following applies: in vivo.
A short description of series [10]: Half life in Beagle dog at 1 mg/kg, po by cassette dosing. Also noted: dose 1 mg/kg, route oral. As to conditions: in vivo. The series is classed as ADME, organism-based, Canis lupus familiaris.
The nature of series [11]: Half life in Beagle dog by discrete dosing. As to conditions: in vivo. The series is classed as ADME, organism-based, Canis lupus familiaris.
For series [12], the target named is T1, Corticotropin-releasing factor receptor 1. The series is described as follows: Agonist activity at CRF1 receptor in rat pituitary cells.
Series [13] is described as follows: Clearance in rat at 1 mg/kg, iv and 5 mg/kg, po. In kind it is ADME, organism-based. The following applies: in vivo. The method, boiled down:
(§1)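 Rats (n = 3) received 1 mg/kg iv in 10% DMAC, 70% propylene glycol and deionized water, or 5 mg/kg orally in 0.5% methylcellulose.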

Series [14] can be described thus: Volume of distribution at steady state in rat at 1 mg/kg, iv and 5 mg/kg, po. In kind it is ADME, organism-based. As to conditions: in vivo, read-out: Vdss. The method, boiled down:
(§2)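 Rats (n = 3) dosed iv at 1 mg/kg in 10% DMAC, 70% propylene glycol and deionized water, and orally at 5 mg/kg in 0.5% methylcellulose.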

The nature of series [15]: Cmax in rat at 5 mg/kg, po. In kind it is ADME, organism-based. Also noted: dose 5 mg/kg, route oral. As to conditions: in vivo. The method, boiled down:
as §1

Series [16] is described as follows: Tmax in rat at 5 mg/kg, po. The series is classed as ADME, organism-based. As to conditions: in vivo. Set-up: dose 5 mg/kg, route oral. A digest of the protocol: as §2
A short description of series [17]: Oral bioavailability in rat at 5 mg/kg. The following applies: in vivo. In kind it is ADME, organism-based. The method, boiled down:
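Rats (n = 3) were dosed at 1 mg/kg iv in 10% DMAC, 70% propylene glycol and deionized water, and at 5 mg/kg po in 0.5% methylcellulose.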

A short description of series [18]: AUC (0 to infinity) in chimpanzee at 0.5 mg/kg, iv. The following applies: plasma. Also noted: time infinity, dose 0.5 mg/kg, route intravenous. In kind it is ADME, organism-based, Pan troglodytes. The method, boiled down:
(§3)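 Chimpanzee PK. Oral: 1 mg/kg in two alert animals, given as a 1 mg/mL suspension in 50–50 (v/v) 0.5% methylcellulose/Tang orange juice with 1% Tween-80. IV: 0.5 mg/kg in one animal in 10% DMAC, 70% propylene glycol and deionized water, infused over 10 min (0.2 mL/kg). EDTA blood was taken predose and at 2–96 h; iv sampling added 6, 15 and 30 min.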

Series [19] in a line: AUC (0 to infinity) in chimpanzee at 1 mg/kg, po. The series is classed as ADME, organism-based, Pan troglodytes. Also noted: time infinity, dose 1 mg/kg, route oral. The following applies: plasma. A digest of the protocol:
as §3

The nature of series [20]: Cmax in chimpanzee at 1 mg/kg, po. The following applies: in vivo. Also noted: dose 1 mg/kg, route oral. The series is classed as ADME, organism-based, Pan troglodytes. The method, boiled down: as §3
Series [21] is described as follows: Clearance in chimpanzee at 0.5 mg/kg, iv. As to conditions: in vivo. The series is classed as ADME, organism-based, Pan troglodytes. Set-up: dose 0.5 mg/kg, route intravenous. The method, boiled down:
as §3

Series [22] can be described thus: Volume of distribution at steady state in chimpanzee at 0.5 mg/kg, iv. In kind it is ADME, organism-based, Pan troglodytes. Also noted: dose 0.5 mg/kg, route intravenous. As to conditions: in vivo, read-out: Vdss. A digest of the protocol:
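Single chimpanzee given 0.5 mg/kg iv over 10 min (0.2 mL/kg) in 10% DMAC, 70% propylene glycol and deionized water. EDTA blood taken predose, at 6, 15 and 30 min, and at 2 to 96 h.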

The nature of series [23]: Elimination half life in chimpanzee at 0.5 mg/kg, iv. In kind it is ADME, organism-based, Pan troglodytes. Also noted: dose 0.5 mg/kg, route intravenous. As to conditions: in vivo, read-out: beta t1/2 (converted). The method, boiled down:
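One chimpanzee received 0.5 mg/kg iv over 10 min (0.2 mL/kg) in 10% DMAC, 70% propylene glycol and deionized water. Blood was drawn into EDTA predose and at 6, 15, 30 min and 2, 4, 6, 9, 12, 24, 36, 48, 72 and 96 h.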

The nature of series [24]: Elimination half life in chimpanzee at 1 mg/kg, po. In kind it is ADME, organism-based, Pan troglodytes. Also noted: dose 1 mg/kg, route oral. The following applies: in vivo, read-out: beta t1/2 (converted). A digest of the protocol:
(§4)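 Two alert chimpanzees were given 1 mg/kg po as a 1 mg/mL suspension in 50:50 (v/v) 0.5% methylcellulose and Tang orange juice containing 1% Tween-80. EDTA blood was taken predose and at 2–96 h. Bioavailability was calculated against a 0.5 mg/kg iv dose given to one animal.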

The nature of series [25]: Oral bioavailability in chimpanzee at 1 mg/kg. As to conditions: in vivo. The series is classed as ADME, organism-based, Pan troglodytes. A digest of the protocol: as §4

Each structure is given as a SMILES string. ≈ marks a conversion by molar mass, not a printed value. Calls of active or inactive are those of the source. The rule behind the calls is not given here.

On to `COCC(COC)Nc1nc(C)nc2c(-c3ccc(Cl)cc3Cl)c(C)nn12`, for which the logP (in general, a log measure of how a compound divides between an organic and an aqueous phase) in series [1] was determined as 4.97. The solubility (in general, the concentration that dissolves in the medium under given conditions) in series [2] is less than 1 µg/mL; in [3], less than 1 µg/mL; in [4] it was 230 µg/mL (≈ 561 µM). Further, the result in series [5] was Active. For the same molecule, the Activity in series [6] is reported as 72%.

Regarding `CCN(C)c1nc(C)nc2c(-c3ccc(OC)nc3C)c(C)nn12`, the IC50 – broadly, the concentration at which inhibition is half-maximal – in series [7] worked out at 81.6 nM.

`CCCC(C)Nc1nc(C)nc2c(-c3ccc(OC)nc3C)c(C)nn12` (centres undefined): the IC50 in series [7] came out at 3.5 nM. Further, the AUC (as a rule, concentration integrated over time) in series [8] worked out at 0.955 µM·h. The concentration in series [9] peaked (Cmax) at 156 nM. In [10], this molecule had a half-life of 11.8 h.

Turning to `CCCCC(C)Nc1nc(C)nc2c(-c3ccc(OC)nc3C)c(C)nn12` (centres undefined), the IC50 in series [7] is 5.1 nM.

Molecule `CCCN(CCC)c1nc(C)nc2c(-c3c(C)cc(N(C)C)nc3C)c(C)nn12` displayed an IC50 in series [7] of 14.9 nM.

In the case of `CCN(CC)c1nc(C)nc2c(-c3ccc(OC)nc3C)c(C)nn12`, in series [7], the IC50 was 12 nM.

For `CCCN(CCC)c1nc(C)nc2c(-c3ccc(OC)nc3C)c(C)nn12`, the IC50 in series [7] was 5.7 nM.

Take `COCCN(CCOC)c1nc(C)nc2c(-c3ccc(OC)cc3C)c(C)nn12.O=S(=O)(O)c1ccccc1`: the half-life was 27 h in series [11], 10.1 h in series [10], 20.2 h in series [23] and 16.5 h in [24]. Moreover, the IC50 in [12] was 72.9 nM. Besides, in series [1], the logP is 4.76. Also, the AUC in series [8] stood at 1.66 µM·h. For the same molecule, the Cmax – broadly, the peak of the concentration-time curve – in series [9] was 369 nM; in series [15] it was 851 nM; in [20], 27 nM. The figures for the solubility in series [3] and in [4] were less than 1 µg/mL and 2500 µg/mL, respectively. Also, the clearance in series [13] is 20 mL/min/kg; in [21], 10.2 mL/min/kg. Also, the Vd in series [14] came out at 14.6 L/kg; in [22] it was 9.52 L/kg. Moreover, the Tmax (commonly the time from dosing to the highest level) in series [16] stood at 0.5 h. Also, the bioavailability (in general, the share of a dose that reaches the circulation, judged against a reference dose that is usually intravenous) in series [17] was determined as 51%; in [25] it was 5.2%. The AUC(0-inf) (as a rule, total exposure, with the tail of the curve extrapolated) in series [18] was 2.04 µM·h; in [19], 0.212 µM·h.

In series [7], `CC[C@H](C)Nc1nc(C)nc2c(-c3ccc(OC)nc3C)c(C)nn12` came in with an IC50 of 7 nM. Further, in series [8], the AUC was determined as 0.916 µM·h. The Cmax in series [9] is 168 nM. Besides, in [10], the half-life was 7.9 h.

As to `CCC[C@H](C)Nc1nc(C)nc2c(-c3ccc(OC)nc3C)c(C)nn12`, the IC50 in series [7] turned out to be 4.5 nM.

Molecule `CCC(CC)Nc1nc(C)nc2c(-c3c(C)cc(N(C)C)nc3C)c(C)nn12` registered an IC50 in series [7] of 25.6 nM.

Regarding `COCCN(CCOC)c1nc(C)nc2c(-c3c(C)cc(N(C)C)nc3C)c(C)nn12`, the IC50 in [7] turned out to be 133 nM.

`CCN(CC)c1nc(C)nc2c(-c3c(C)cc(N(C)C)nc3C)c(C)nn12` displayed an IC50 in series [7] of 58 nM.

Regarding `CCN(CCOC)c1nc(C)nc2c(-c3ccc(OC)nc3C)c(C)nn12`, the IC50 in series [7] is 6.6 nM.

`CCCCN(CC)c1nc(C)nc2c1c(C)cn2-c1c(C)cc(C)cc1C.Cl` returned a logP in series [1] greater than 5. This molecule yielded a solubility in [2] of less than 1 µg/mL.

Take `CCCCN(CC)c1nc(C)nc2c(-c3c(C)cc(N(C)C)nc3C)c(C)nn12`: the IC50 in series [7] is 32.8 nM.

In [7], `CCCCN(CCC)c1nc(C)nc2c(-c3c(C)cc(N(C)C)nc3C)c(C)nn12` had an IC50 of 12.8 nM.
